Screening data as filed in PubChem BioAssay.
ABHD4 inh: inhibitors of mouse ABHD4; 0.54% of 370,000 active; inhibition, % at 8.92 µM; Q8VD66; purified mABHD4, FP-Rh probe fluorescence polarization;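 active means inhibition exceeding the mean over every tested compound plus 3 SD, cut at about 30% in these data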;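 further: 0% = plate median of compound wells and 100% = S159A mutant with DMSO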
Target sequence (Q8VD66 whole entry, looked up): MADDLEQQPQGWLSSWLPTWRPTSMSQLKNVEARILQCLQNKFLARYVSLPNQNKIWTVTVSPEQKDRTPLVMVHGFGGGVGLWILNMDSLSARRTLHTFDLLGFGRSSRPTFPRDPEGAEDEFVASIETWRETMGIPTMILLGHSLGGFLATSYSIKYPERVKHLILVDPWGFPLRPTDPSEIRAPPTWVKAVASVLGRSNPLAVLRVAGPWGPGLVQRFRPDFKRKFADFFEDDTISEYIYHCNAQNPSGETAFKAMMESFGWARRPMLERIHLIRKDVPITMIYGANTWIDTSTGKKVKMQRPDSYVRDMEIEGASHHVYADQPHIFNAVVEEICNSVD
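Test system: mABHD4 protein; Read-out basis: % inhibition; Incubation: 45 min + 60 min at 25 °C; Repeats: single replicate; Technique: fluorescence polarization with parallel and perpendicular emission, 525/598 nm; Compound: 8.92 µM, single dose; Benchmarks: full inhibition S159A mutant plus DMSO, zero as sample-well median.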
RBBP9 inhibitor: inhibitors of human serine hydrolase RBBP9 | O75884 | recombinant RBBP9, FP-Rh probe fluorescence polarization | inhibition, % at 7.94 µM | 0.2% of 220,000 active | AID 1515;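 active means inhibition above the campaign mean of all tested compounds plus 3 SD, cut at about 14% in these data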;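 further: plate controls were DMSO wells with RBBP9 for no effect and wells lacking RBBP9 protein for full effect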
Target sequence (O75884 whole entry, looked up): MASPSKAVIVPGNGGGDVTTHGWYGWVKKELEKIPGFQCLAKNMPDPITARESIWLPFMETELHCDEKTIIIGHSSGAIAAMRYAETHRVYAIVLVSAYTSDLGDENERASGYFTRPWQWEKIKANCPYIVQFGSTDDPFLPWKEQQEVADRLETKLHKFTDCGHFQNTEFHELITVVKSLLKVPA
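Assay system: recombinant human RBBP9; Reagent: Serine-hydrolase probe FP-Rh, 375 nM pre-mixing; Doses: 7.94 µM single dose, 0.794% DMSO; Incubation: 30 min then 45 min, 25 °C; Detection: fluorescence polarization (mP), excitation 525 nm, emission 598 nm; Evaluation: percent inhibition from mP, scaled between DMSO and no-protein wells.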
SIAE primary: inhibitors of human sialic acid acetylesterase SIAE | SIAE FP-Rh probe binding, fluorescence polarization | 0.69% of 370,000 active | Q9HAT2 | inhibition, % at 9.66 µM;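 active means inhibition above a cutoff: mean of compounds within the control limits plus 3 SD of those, cut at about 17% in these data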;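 further: 0% = plate median of compound wells and 100% = probe without SIAE protein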
HTRA1 inh: inhibitors of human serine peptidase HTRA1; recombinant HTRA1, FP-rhodamine activity-based probe, fluorescence polarization; inhibition, % at 5.96 µM; Q92743; AID 504803; 0.5% of 340,000 active; in the data active means inhibition above about 36%;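 further: 0% = enzyme with DMSO and 100% = wells lacking enzyme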
HTRA1 inh conf: confirmation of human HTRA1 inhibitors; 66% of 1,600 active; recombinant HTRA1, FP-rhodamine activity-based probe, fluorescence polarization; shares compounds with HTRA1 inh; inhibition, % at 5.96 µM;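 active means mean inhibition over three repeats above a set limit taken from the earlier primary screen, cut at about 37% in these data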;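 further: 0% = HTRA1 with DMSO and 100% = wells lacking HTRA1; inhibitors block probe binding so polarization drops and inhibition rises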
ABHD4 confirm: confirmation of mouse ABHD4 inhibitors | 55% of 1,800 active | inhibition, % at 8.92 µM | AID 720658 | shares compounds with ABHD4 inh | purified mABHD4, FP-Rh probe fluorescence polarization;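 active means mean inhibition across replicates above the hit cutoff set in the primary screen, cut at about 30% in these data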;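 further: 0% = wild-type ABHD4 with DMSO and 100% = catalytically dead S159A mutant with DMSO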
Starred values were filed as active, the others as inactive; / = no result given; ! = not active in a repeat. A selection: hits, their analogues and other compounds. The true share with any hit is near 1.4%.

SMILES	ABHD4 inh	RBBP9 inhibitor	SIAE primary	HTRA1 inh	HTRA1 inh conf	ABHD4 confirm
C=CCOC(=O)N1CCC(NS(=O)(=O)c2ccc3c(c2)CCN3C(C)=O)CC1	-6	/	1	/	/	/
CCOC(=O)N1C(=O)NC(=O)C1c1ccc(OC)cc1 (configuration not stated)	-5	/	-7	4	/	/
COc1ccc(C(C(=O)NC(C)(C)C)n2c(-c3ccc(C(F)(F)F)cc3)nc3ccccc32)cc1 (configuration not stated)	-2	/	-4	/	/	/
CCc1nc2ccc(C(=O)Nc3cc(-c4ccccc4)ccc3OC)cn2c1N(C)CCCc1ccccc1	16	/	1	/	/	/
O=C1C(NS(=O)(=O)c2cccs2)=C(N2CCN(c3cccc(Cl)c3)CC2)C(=O)c2ccccc21	55*	6	7	58*	75*	56*
CN(C)c1ccc(S(=O)(=O)N2CCCCC2)cc1NC(=O)C1CSC2(C)CCC(=O)N12 (configuration not stated)	1	/	-5	5	/	/
CC1(C)CCCN(C(=O)c2ccc3c(c2NCCO)C(=O)c2ccccc2C3=O)C1	5	-5	6	42*	39*	/
Cc1cccc(-n2c(-c3ccccc3)c[nH]c2=S)c1C	9	/	9	0	/	/
Cc1conc1NC(c1cccs1)c1ccc2cccnc2c1O (configuration not stated)	/	-3	/	/	/	/
FC(F)(F)Oc1cccc(Cn2ccc3ccc(-c4ccc5ccn(Cc6ccccc6)c5c4)cc32)c1	11	/	1	/	/	/
CC(=O)C1CN(S(=O)(=O)c2ccc(C)cc2)C(c2ccccc2)CC1C (configuration not stated)	-7	/	5	/	/	/
NC(=S)NNc1cccc2cccnc12	32*	4	6	46*	27	52*
Cn1c2ccccc2c2ccc3c(c21)C(=O)C=CC3=O	42*	/	-2	40*	63*	72*
COc1cc(Sc2ccc(C)cc2)c(OC)cc1N	34*	8	0	46*	44*	41*
NS(=O)(=O)c1ccc(N=Nc2c(O)c(C(=O)O)cc3ccccc23)cc1	49*	3	9	45*	9	20
Oc1ccccc1CNc1cccc2cccnc12	47*	-3	15	39*	5	-11
COc1cccc(NC(=O)c2ccc3nc(C)sc3c2)c1	0	/	-9	-14	/	/
CN(C)c1ccc(N/C=C/C(=O)c2ccccc2)cc1	46*	11	1	54*	5	-15
CC(=O)N1CCN(c2ccc(NCc3cccc4ccccc34)cc2)CC1	30*	/	10	37*	26	8
Cc1cc2ccccc2n1CCNC(=O)C1CCCC1	-2	-8	8	25	/	/
O=c1cc(-c2ccc(O)cc2)oc2c(O)c(O)c(O)c(O)c12	36*	-7	13	52*	59*	17
O=C1c2ccccc2C(=O)c2c(O)c(O)cc(O)c21	73*	/	12	72*	71*	61*
CCNc1ccccc(C(=O)/C=C/c2ccc3c(c2)OCO3)c1=O	41*	-8	16	36*	19	22
Cc1cc(O)c(N=Cc2cc3c(cc2[N+](=O)[O-])OCO3)cc1C	45*	/	8	52*	6	21
Cc1coc2c1C(=O)C(=O)c1c-2ccc2c1CCCC2(C)C	49*	4	13	67*	66*	58*
SMILES	ABHD4 inh	RBBP9 inhibitor	SIAE primary	HTRA1 inh	HTRA1 inh conf	ABHD4 confirm
O=C(Cc1ccc(NC(=O)C2CCCN(C(=O)CCc3ccccc3)C2)cc1)Nc1cccc(C(=O)N2CCCC2)c1 (configuration not stated)	4	/	-5	-3	/	/
CC(=O)NC(c1ccco1)c1cc(F)c2cccnc2c1O (configuration not stated)	11	/	8	29	/	/
CCCCCCCCN1C(=O)[C@@H](CC(=O)NCc2ccc(OC)c(OC)c2)C[C@@]2(C(=O)OC)C1=C[C@H](C(C)C)O[C@@H]2C1CC1	-8	/	-3	/	/	/
Oc1cc(Br)ccc1C=Nc1ccc(N2CCCCC2)cc1	36*	-3	3	52*	14	13
O=C(COC(=O)CCC(=O)c1cccs1)NC1CCCCC1	4	/	-2	2	/	/
Cc1ccc(NC2=C(NC(=O)c3ccccc3)C(=O)c3ccccc3C2=O)cc1Cl	30*	-4	7	44*	42*	50*
CCN(CC)c1ccc(/C=N/Nc2ccc(C)cc2)c(O)c1	31*	-5	13	42*	20	31*
CCOc1cc(/C=N/NC(=O)c2ccc(N(C)S(=O)(=O)c3ccccc3)cc2)ccc1OC	-2	/	-10	-21	/	/
CCCC(=O)NC(c1ccccc1)c1c(O)ccc2ccccc12 (configuration not stated)	-14	/	0	-13	/	/
NC(=S)N=Nc1c(O)cc(O)c2[nH]c(=O)ccc12	34*	/	12	61*	43*	77*
CC1=Nc2cccc3cccc(c23)N1	26	5	12	42*	18	/
CCCC[C@H]1C2CC(OC(=O)Nc3ccc(F)cc3)C(C2)[C@H]2CCCCN21 (some centres not stated)	0	/	1	/	/	/
C=CCN1C(=O)c2n[nH]c(COC)c2C1c1ccc(F)cc1 (configuration not stated)	6	/	-3	/	/	/
CCCCCCCCCCCCCCC(O)C[N+](C)(CCO)CCO (configuration not stated)	45*	/	-7	54*	55*	48*
CCNCc1ccccc1OCc1ccccc1	1	-5	6	4	/	/
O=C(O)Cc1ccc(N=Nc2c(O)c(C(=O)O)cc3ccccc23)cc1	22	2	7	45*	43*	/
O=C1c2c(O)ccc(O)c2C(=O)c2c(NCCNCCO)ccc(NCCNCCO)c21	33*!	/	11	72*	59*	37*
COc1cccc2cc(C(=O)N3CC(C)OC(C)C3)c(=O)oc12 (configuration not stated)	-5	/	-5	1	/	/
CCc1ccc(/C=C/C(=O)c2cc(Br)ccc(=O)c2O)cc1	38*	-8	13	67*	66*	10
COc1ccc2noc3c2c1C(=O)c1ccccc1-3	54*	/	18*	63*	45*	29
COc1ccc(NC(=O)CSc2nc(N)c(C(=O)Nc3ccc(N(C)C)cc3)s2)cc1	/	1	/	1	/	/
O=C(CSc1nc2nn(-c3ccccc3)c(=O)c-2c2n1CCCCC2)c1ccc(O)c(O)c1	/	/	/	74*	97*	/
CCN(CC)c1ccc(N=Cc2cc(Br)ccc2O)cc1	45*	6	11	60*	4	29
CC(Nc1cccc2ccccc12)C(=O)N/N=C/c1ccccn1 (configuration not stated)	48*	8	9	46*	5	16
O=[N+]([O-])c1cc(/C=N/NC(=S)Nc2ccccc2Cl)ccc1Cl	-3	-7	-13	-12	/	/
O=C1/C(=C\c2ccc(O)c(O)c2)SC(=S)N1Cc1ccccc1	-112	/	-71	-100	/	/
